Source: ChEMBL document CHEMBL4000255, “Discovery and Assessment of Atropisomers of (±)-Lesinurad” (ACS Med Chem Lett, 2017)
Values joined by “and” are separate entries in the source; they are usually repeats but may differ in a detail not shown here. Equal values may be shown once.

Columns and labels:
[1] = target: Voltage-gated inwardly rectifying potassium channel KCNH2 (Homo sapiens, UniProt Q12809); assay: Inhibition of human ERG
Cytochrome P450 2D6 = Cytochrome P450 2D6 (Homo sapiens, UniProt P10635); assay: Inhibition of CYP2D6 (unknown origin); assay type: ADME
Chain of Cytochrome P450 2D6 (P10635 whole entry): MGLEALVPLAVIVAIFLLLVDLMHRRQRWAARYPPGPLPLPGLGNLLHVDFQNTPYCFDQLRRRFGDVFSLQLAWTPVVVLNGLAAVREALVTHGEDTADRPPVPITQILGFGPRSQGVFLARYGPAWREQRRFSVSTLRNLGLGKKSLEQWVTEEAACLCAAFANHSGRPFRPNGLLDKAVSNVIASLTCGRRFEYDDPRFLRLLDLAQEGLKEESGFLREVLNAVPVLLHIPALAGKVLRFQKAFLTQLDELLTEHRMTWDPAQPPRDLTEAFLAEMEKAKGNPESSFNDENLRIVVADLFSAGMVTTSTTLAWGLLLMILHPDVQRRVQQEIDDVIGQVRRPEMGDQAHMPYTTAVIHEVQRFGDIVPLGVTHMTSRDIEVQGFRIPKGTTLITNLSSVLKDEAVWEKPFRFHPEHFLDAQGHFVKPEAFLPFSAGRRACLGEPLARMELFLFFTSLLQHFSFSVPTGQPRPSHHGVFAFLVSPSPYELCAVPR

Cytochrome P450 2C9 [2] = target: T1, Cytochrome P450 2C9 (Homo sapiens, UniProt P11712); assay: Inhibition of CYP2C9 (unknown origin); assay type: ADME
T1 sequence (P11712 whole entry): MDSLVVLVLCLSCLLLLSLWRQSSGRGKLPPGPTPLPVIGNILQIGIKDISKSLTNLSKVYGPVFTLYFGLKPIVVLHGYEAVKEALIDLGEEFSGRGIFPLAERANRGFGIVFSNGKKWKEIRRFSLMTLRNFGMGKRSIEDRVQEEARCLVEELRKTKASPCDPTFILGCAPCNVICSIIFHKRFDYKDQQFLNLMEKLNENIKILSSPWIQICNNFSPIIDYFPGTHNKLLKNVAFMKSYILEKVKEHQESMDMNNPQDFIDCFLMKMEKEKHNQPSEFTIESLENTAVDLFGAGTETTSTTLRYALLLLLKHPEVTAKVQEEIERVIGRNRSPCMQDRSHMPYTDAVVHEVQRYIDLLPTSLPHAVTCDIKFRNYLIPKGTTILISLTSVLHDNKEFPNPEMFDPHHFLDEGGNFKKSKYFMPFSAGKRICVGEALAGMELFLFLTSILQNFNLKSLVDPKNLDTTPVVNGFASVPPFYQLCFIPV

Cytochrome P450 3A4 = Cytochrome P450 3A4 (Homo sapiens, UniProt P08684); assay: Inhibition of CYP3A4 (unknown origin); assay type: ADME
Chain of Cytochrome P450 3A4 (P08684 whole entry): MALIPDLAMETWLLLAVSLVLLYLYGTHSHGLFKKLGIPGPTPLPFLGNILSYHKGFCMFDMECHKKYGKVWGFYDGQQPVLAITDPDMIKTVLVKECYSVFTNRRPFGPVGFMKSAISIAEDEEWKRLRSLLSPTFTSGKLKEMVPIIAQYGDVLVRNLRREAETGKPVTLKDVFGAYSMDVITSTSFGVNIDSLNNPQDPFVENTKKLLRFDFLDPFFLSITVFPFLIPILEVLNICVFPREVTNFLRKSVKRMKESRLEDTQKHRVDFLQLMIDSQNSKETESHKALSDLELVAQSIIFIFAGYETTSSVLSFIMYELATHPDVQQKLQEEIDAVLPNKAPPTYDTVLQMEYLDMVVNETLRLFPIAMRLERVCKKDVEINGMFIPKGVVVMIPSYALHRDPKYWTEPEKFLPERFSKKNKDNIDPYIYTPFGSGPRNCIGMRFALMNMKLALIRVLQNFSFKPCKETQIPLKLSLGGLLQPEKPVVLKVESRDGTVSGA

Cytochrome P450 2C19 = Cytochrome P450 2C19 (Homo sapiens, UniProt P33261); assay: Inhibition of CYP2C19 (unknown origin); assay type: ADME
Chain of Cytochrome P450 2C19 (P33261 whole entry): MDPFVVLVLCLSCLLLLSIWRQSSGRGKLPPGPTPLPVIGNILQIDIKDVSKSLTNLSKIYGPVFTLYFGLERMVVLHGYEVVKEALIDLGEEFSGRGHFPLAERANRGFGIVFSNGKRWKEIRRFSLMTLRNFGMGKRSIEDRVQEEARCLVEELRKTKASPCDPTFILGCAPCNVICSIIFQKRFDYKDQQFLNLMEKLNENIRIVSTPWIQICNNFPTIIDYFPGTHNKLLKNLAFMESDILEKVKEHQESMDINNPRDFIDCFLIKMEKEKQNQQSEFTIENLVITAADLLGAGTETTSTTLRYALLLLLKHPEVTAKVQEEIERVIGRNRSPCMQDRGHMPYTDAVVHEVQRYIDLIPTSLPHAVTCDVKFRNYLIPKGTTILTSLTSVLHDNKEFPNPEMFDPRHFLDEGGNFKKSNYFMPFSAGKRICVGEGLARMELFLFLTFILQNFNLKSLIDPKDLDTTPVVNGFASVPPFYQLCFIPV

Cytochrome P450 1A2 = target: T2, Cytochrome P450 1A2 (Homo sapiens, UniProt P05177); assay: Inhibition of CYP1A2 (unknown origin); assay type: ADME
T2 sequence (P05177 whole entry): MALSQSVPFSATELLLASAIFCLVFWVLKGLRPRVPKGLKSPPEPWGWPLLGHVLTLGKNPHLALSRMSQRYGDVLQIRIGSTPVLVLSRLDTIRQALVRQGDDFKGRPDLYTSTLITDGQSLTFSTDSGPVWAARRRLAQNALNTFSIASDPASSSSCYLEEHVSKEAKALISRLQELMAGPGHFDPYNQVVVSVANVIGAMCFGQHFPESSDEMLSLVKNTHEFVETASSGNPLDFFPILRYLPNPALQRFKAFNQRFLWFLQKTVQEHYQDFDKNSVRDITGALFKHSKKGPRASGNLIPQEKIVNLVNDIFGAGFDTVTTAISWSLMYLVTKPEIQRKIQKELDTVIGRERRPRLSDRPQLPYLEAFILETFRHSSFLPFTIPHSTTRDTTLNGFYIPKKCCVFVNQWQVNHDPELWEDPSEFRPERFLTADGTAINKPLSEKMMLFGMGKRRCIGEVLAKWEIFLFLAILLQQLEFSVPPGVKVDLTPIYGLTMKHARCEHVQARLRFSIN

[3] = Stability of the compound in solid state assessed as compound purity after 80 days; assay type: physicochemical; conditions: 1920 h
[4] = Stability of the compound in solid state assessed as racemization after 80 days; assay type: physicochemical; conditions: 1920 h
[5] = Stability of the compound in ethanol at 37 degC for 4 days; assay type: physicochemical; conditions: 96 h
[6] = Stability of the compound in DMSO at 80 degC for 4 days; assay type: physicochemical; conditions: 96 h
Plasma [7] = assay: Stability in human plasma at 37 degC up to 2 hrs; assay type: ADME, cell-free
Plasma [8] = assay: Stability in Sprague-Dawley rat plasma at 37 degC up to 2 hrs; assay type: ADME, cell-free
[9] = Apparent permeability from apical to basolateral side in MDCK cells expressing MDR1; assay type: ADME, cell-based, Canis lupus familiaris; conditions: dog
[10] = Apparent permeability from basolateral to apical side in MDCK cells expressing MDR1; assay type: ADME, cell-based, Canis lupus familiaris; conditions: dog
Plasma [11] = assay: Drug metabolism in Sprague-Dawley rat plasma assessed as (+)-Lesinurad formation at 2 mg/kg, iv administered as single bolus dose by LC-MS/MS analysis; assay type: ADME, organism-based; conditions: in vivo
Plasma [12] = assay: Drug metabolism in Sprague-Dawley rat plasma assessed as (+)-Lesinurad formation at 10 mg/kg, po administered as single dose via gavage by LC-MS/MS analysis; assay type: ADME, organism-based; conditions: in vivo
Plasma [13] = assay: Drug metabolism in Sprague-Dawley rat plasma assessed as (-)-Lesinurad formation at 2 mg/kg, iv administered as single bolus dose by LC-MS/MS analysis; assay type: ADME, organism-based; conditions: in vivo
Plasma [14] = assay: Drug metabolism in Sprague-Dawley rat plasma assessed as (-)-Lesinurad formation at 10 mg/kg, po administered as single dose via gavage by LC-MS/MS analysis; assay type: ADME, organism-based; conditions: in vivo
[15] = Drug metabolism in cynomolgus monkey assessed as (-)-Lesinurad level in urine at 2 mg/kg, iv administered as single bolus dose measured at 24 hrs post dose by LC-MS/MS analysis; assay type: ADME, organism-based, Macaca fascicularis; conditions: in vivo
Outline: (§1)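 Male cynomolgus monkeys received a single 2 mg/kg IV or 10 mg/kg PO dose. Plasma and urine were collected over time periods, and the two atropisomers were quantified separately. Urine values are the mean concentration over 0-24 h. Data are mean±SD, n=3.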

[16] = Drug metabolism in cynomolgus monkey assessed as (+)-Lesinurad level in urine at 2 mg/kg, iv administered as single bolus dose measured at 24 hrs post dose by LC-MS/MS analysis; assay type: ADME, organism-based, Macaca fascicularis; conditions: in vivo, read-out: Drug metabolism; outline: as §1
[17] = Drug metabolism in cynomolgus monkey assessed as (-)-Lesinurad level in urine at 10 mg/kg, po administered as single dose via gavage measured at 24 hrs post dose by LC-MS/MS analysis; assay type: ADME, organism-based, Macaca fascicularis; conditions: in vivo, read-out: Drug metabolism; outline: as §1
[18] = Drug metabolism in cynomolgus monkey assessed as (+)-Lesinurad level in urine at 10 mg/kg, po administered as single dose via gavage measured at 24 hrs post dose by LC-MS/MS analysis; assay type: ADME, organism-based, Macaca fascicularis; conditions: in vivo, read-out: Drug metabolism; outline: as §1
[19] = Drug recovery in cynomolgus monkey urine at 10 mg/kg, po administered as single dose via gavage measured at 24 hrs post dose by LC-MS/MS analysis; assay type: ADME, organism-based, Macaca fascicularis; conditions: read-out: Drug recovery; outline: as §1
[20] = Drug recovery in cynomolgus monkey urine at 2 mg/kg, iv administered as single bolus dose measured at 24 hrs post dose by LC-MS/MS analysis; assay type: ADME, organism-based, Macaca fascicularis; conditions: read-out: Drug recovery; outline: as §1
[21] = (§2) AUC (0 to infinity) in cynomolgus monkey at 2 mg/kg, iv administered as single bolus dose by LC-MS/MS analysis; assay type: ADME, organism-based, Macaca fascicularis; parameters: dose 2 mg/kg, time infinity, route intravenous; conditions: in vivo
Cynomolgus monkey [22] = assay: as §2; assay type: ADME, organism-based, Macaca fascicularis; parameters: dose 2 mg/kg, time infinity, route intravenous; conditions: in vivo
[23] = Apparent plasma clearance in cynomolgus monkey at 2 mg/kg, iv administered as single bolus dose by LC-MS/MS analysis; assay type: ADME, organism-based, Macaca fascicularis; conditions: read-out: CL(app); outline: as §1
[24] = Drug level in cynomolgus monkey urine at 2 mg/kg, iv administered as single bolus dose measured at 24 hrs post dose by LC-MS/MS analysis; assay type: ADME, organism-based, Macaca fascicularis; conditions: read-out: Drug uptake; outline: as §1
Cynomolgus monkey [25] = assay: AUC (0 to infinity) in cynomolgus monkey at 10 mg/kg, po administered as single dose via gavage by LC-MS/MS analysis; assay type: ADME, organism-based, Macaca fascicularis; parameters: dose 10 mg/kg, route oral, time infinity; conditions: in vivo
[26] = Drug level in cynomolgus monkey urine at 10 mg/kg, po administered as single dose via gavage measured at 24 hrs post dose by LC-MS/MS analysis; assay type: ADME, organism-based, Macaca fascicularis; conditions: in vivo, read-out: Drug uptake; outline: as §1
CYP2C9 [27] = target: T3, CYP2C9 (Homo sapiens, UniProt P11712); assay: (§3) Drug metabolism in human liver microsomes assessed as CYP2C9-mediated metabolism by measuring compound half life at 250 pmol/ml preincubated for 10 mins followed by NADPH addition measured after 10 mins by LC-MS/MS analysis; assay type: ADME; conditions: liver microsomes
T3 sequence (P11712 whole entry): as the sequence (P11712 whole entry) above

Cytochrome P450 2C9 [28] = target: T1, Cytochrome P450 2C9; assay: as §3; assay type: ADME; conditions: microsomes, 10 min
Cytochrome P450 2C9 [29] = target: T1, Cytochrome P450 2C9; assay: Drug metabolism in human liver microsomes assessed as CYP2C9-mediated metabolism by measuring compound intrinsic clearance at 250 pmol/ml preincubated for 10 mins followed by NADPH addition measured after 10 mins by LC-MS/MS analysis; assay type: ADME
CYP2C9 [30] = target: T3, CYP2C9; assay: (§4) Drug metabolism in human liver microsomes assessed as CYP2C9-mediated metabolism by measuring parent compound remaining at 250 pmol/ml after 60 mins in presence of NADPH by LC-MS/MS analysis; assay type: ADME; conditions: liver microsomes, read-out: Stability
Cytochrome P450 2C9 [31] = target: T1, Cytochrome P450 2C9; assay: as §4; assay type: ADME; conditions: microsomes, 1 h
CYP2C9 [32] = target: T3, CYP2C9; assay: (§5) Drug metabolism in human liver microsomes assessed as CYP2C9-mediated metabolism by measuring parent compound remaining at 250 pmol/ml after 60 mins in absence of NADPH by LC-MS/MS analysis; assay type: ADME; conditions: liver microsomes, read-out: Stability
Cytochrome P450 2C9 [33] = target: T1, Cytochrome P450 2C9; assay: as §5; assay type: ADME; conditions: microsomes, 1 h
Cytochrome P450 2C9 [34] = target: T1, Cytochrome P450 2C9; assay: Drug metabolism in human liver microsomes assessed as CYP2C9-mediated mono-oxidative metabolite formation at 250 pmol/ml preincubated for 10 mins followed by NADPH addition measured after 10 mins by LC-MS/MS analysis; assay type: ADME; conditions: 0.25 µM
CYP2C9 [35] = target: T3, CYP2C9; assay: Drug metabolism in human liver microsomes assessed as CYP2C9-mediated metabolism by measuring compound half life at 10 pmol/ml preincubated for 10 mins followed by NADPH addition measured after 10 mins by LC-MS/MS analysis; assay type: ADME
Cytochrome P450 2C9 [36] = target: T1, Cytochrome P450 2C9; assay: Drug metabolism in human liver microsomes assessed as CYP2C9-mediated metabolism by measuring compound intrinsic clearance at 10 pmol/ml preincubated for 10 mins followed by NADPH addition measured after 10 mins by LC-MS/MS analysis; assay type: ADME
CYP2C9 [37] = target: T3, CYP2C9; assay: Drug metabolism in human liver microsomes assessed as CYP2C9-mediated metabolism by measuring parent compound remaining at 10 pmol/ml after 60 mins in presence of NADPH by LC-MS/MS analysis; assay type: ADME; conditions: read-out: Stability
CYP2C9 [38] = target: T3, CYP2C9; assay: Drug metabolism in human liver microsomes assessed as CYP2C9-mediated metabolism by measuring parent compound remaining at 10 pmol/ml after 60 mins in absence of NADPH by LC-MS/MS analysis; assay type: ADME; conditions: read-out: Stability

Chain of Voltage-gated inwardly rectifying potassium channel KCNH2 (Q12809 whole entry): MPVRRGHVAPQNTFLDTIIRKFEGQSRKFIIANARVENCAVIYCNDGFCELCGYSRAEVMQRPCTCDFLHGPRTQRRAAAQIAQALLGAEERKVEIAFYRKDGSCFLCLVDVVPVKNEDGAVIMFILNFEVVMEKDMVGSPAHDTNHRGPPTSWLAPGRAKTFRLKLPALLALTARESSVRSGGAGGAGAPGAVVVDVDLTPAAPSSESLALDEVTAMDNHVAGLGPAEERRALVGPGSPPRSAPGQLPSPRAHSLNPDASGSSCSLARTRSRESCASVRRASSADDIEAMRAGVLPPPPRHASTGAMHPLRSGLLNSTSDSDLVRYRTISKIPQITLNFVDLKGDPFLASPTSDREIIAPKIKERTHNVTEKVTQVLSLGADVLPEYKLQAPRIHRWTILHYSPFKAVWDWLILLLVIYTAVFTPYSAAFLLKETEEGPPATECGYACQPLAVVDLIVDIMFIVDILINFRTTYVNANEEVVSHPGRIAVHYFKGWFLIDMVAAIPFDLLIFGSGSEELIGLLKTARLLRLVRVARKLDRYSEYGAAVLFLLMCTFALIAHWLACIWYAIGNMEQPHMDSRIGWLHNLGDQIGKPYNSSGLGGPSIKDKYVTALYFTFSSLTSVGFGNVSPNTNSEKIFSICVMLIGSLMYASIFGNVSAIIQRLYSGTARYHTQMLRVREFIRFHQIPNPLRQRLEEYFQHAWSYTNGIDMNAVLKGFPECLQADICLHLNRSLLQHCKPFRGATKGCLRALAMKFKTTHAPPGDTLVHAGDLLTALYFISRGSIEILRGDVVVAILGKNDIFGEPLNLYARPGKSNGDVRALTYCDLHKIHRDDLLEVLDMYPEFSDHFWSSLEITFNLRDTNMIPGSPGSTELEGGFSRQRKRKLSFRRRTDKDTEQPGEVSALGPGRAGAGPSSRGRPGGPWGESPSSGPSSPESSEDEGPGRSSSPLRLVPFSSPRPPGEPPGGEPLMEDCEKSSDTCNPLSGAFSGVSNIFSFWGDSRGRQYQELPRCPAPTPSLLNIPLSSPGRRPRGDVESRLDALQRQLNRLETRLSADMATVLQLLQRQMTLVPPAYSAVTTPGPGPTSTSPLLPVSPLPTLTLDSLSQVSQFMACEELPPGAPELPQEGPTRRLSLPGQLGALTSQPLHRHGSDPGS

For `O=C(O)CSc1nnc(Br)n1-c1ccc(C2CC2)c2ccccc12` [LESINURAD], the IC50 [1] was greater than 30 µM, the IC50 (Cytochrome P450 2D6) was 32.6 µM and 92.1 µM and > 100 µM and the IC50 (Cytochrome P450 2C9 [2]) was > 100 µM and 78.7 µM and 31.2 µM. For the same compound, the IC50 (Cytochrome P450 3A4) was 74.4 µM and 32.4 µM and 31 µM, the IC50 (Cytochrome P450 2C19) was 61.7 µM and 10.6 µM and 10.8 µM and the IC50 (Cytochrome P450 1A2) was 17.3 µM and 39.3 µM and 21.9 µM. The Stability [3] was “Stable”, the Stability [4] was “Stable” and the Stability [5] was “Stable”. For the same compound, the Stability [6] was “Stable”, the Stability (Plasma [7]) was “Stable” and the Stability (Plasma [8]) was “Stable”. For the same compound, the Papp A→B ([9]; MDCK-MDR1) was 13.4 nm/s, the Papp ([9]; mdck) was 1.29 ucm/s and 1.26 ucm/s and the Papp B→A ([10]; MDCK-MDR1) was 19.8 nm/s. The Papp ([10]; mdck) was 1.84 ucm/s and 1.62 ucm/s, the Drug metabolism (Plasma [11]) was “Metabolite_Notdetected” and the Drug metabolism (Plasma [12]) was “Metabolite_Notdetected”. For the same compound, the Drug metabolism (Plasma [13]) was “Metabolite_Notdetected”, the Drug metabolism (Plasma [14]) was “Metabolite_Notdetected” and the Drug metabolism [15] was 5.4 µM. It also gave a concentration [16] of 2.8 µM, a concentration [17] of 153 µM and a concentration [18] of 38 µM. For the same compound, the dose excreted at 24 h [19] was 20%, the dose excreted at 24 h [20] was 20% and the AUC(0-inf) [21] was 26.7 µM·h. For the same compound, the AUC (Cynomolgus monkey [22]) was 19.2 µM·h, the clearance [23] was 0.198 L/h/kg and the concentration ([24]; in vivo, 24 h) was 15.7 µM. The concentration at 24 h ([24]; urine) was 16.3 µM, the AUC (Cynomolgus monkey [25]) was 83.9 µM·h and 37.3 µM·h and the concentration [26] was 120 µM and 47.8 µM. For the same compound, the half-life at 250 pmol/ml (CYP2C9 [27]) was 1.5 h, the t1/2 (Cytochrome P450 2C9 [28]) was greater than 2.42 h and the CLH (Cytochrome P450 2C9 [29]) was 0.04 µL/min/pmol and < 0.02 µL/min/pmol. It also gave a remaining at 1 h, 250 pmol/ml (CYP2C9 [30]) of 61.8%, a Stability (Cytochrome P450 2C9 [31]) of 74.9% and a remaining at 1 h, 250 pmol/ml (CYP2C9 [32]) of 110%. The Stability (Cytochrome P450 2C9 [33]) was 108.9% and the Drug metabolism (Cytochrome P450 2C9 [34]) was “Metabolite_Detected”.

Work on `O=C(O)Cc1ccccc1Nc1c(Cl)cccc1Cl` [DICLOFENAC] yielded a half-life at 10 pmol/ml (CYP2C9 [35]) of 0.205 h, a CLint (Cytochrome P450 2C9 [36]) of 5.6 µL/min/pmol and a remaining at 1 h, 10 pmol/ml (CYP2C9 [37]) of 3.3%. It also gave a remaining at 1 h, 10 pmol/ml (CYP2C9 [38]) of 112%.
